Measurements reported in ChEMBL document CHEMBL1141480 (Bioorg Med Chem Lett, 2008).
In brackets after ≈: the same amount, converted by molar mass.

How the values were obtained:
Cathepsin K [1] = target: Cathepsin K (Homo sapiens, UniProt P43235); test: Inhibition of humanized rabbit cathepsin K
Cathepsin B [2] = target: T1, Cathepsin B (Homo sapiens, UniProt P07858); test: Inhibition of cathepsin B
Procedure, shortened: (§1)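 Purified human cathepsin enzymes, with assay conditions per an earlier report. Read-out is IC50; standard deviations were typically within 35% of the IC50.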

Procathepsin L [3] = target: T2, Procathepsin L (Homo sapiens, UniProt P07711); test: Inhibition of cathepsin L; procedure, shortened: as §1
Cathepsin S [4] = target: T3, Cathepsin S (Homo sapiens, UniProt P25774); test: Inhibition of cathepsin S; procedure, shortened: as §1
[5] = Half life in monkey; assay type: ADME, organism-based, Macaca mulatta; conditions: rhesus monkey, in vivo
[6] = Clearance in monkey; assay type: ADME, organism-based, Macaca mulatta; conditions: rhesus monkey, in vivo
Cathepsin K [7] = target: T4, Cathepsin K (Oryctolagus cuniculus, UniProt P43236); test: Inhibition of rabbit cathepsin K
T4 sequence (P43236 whole entry): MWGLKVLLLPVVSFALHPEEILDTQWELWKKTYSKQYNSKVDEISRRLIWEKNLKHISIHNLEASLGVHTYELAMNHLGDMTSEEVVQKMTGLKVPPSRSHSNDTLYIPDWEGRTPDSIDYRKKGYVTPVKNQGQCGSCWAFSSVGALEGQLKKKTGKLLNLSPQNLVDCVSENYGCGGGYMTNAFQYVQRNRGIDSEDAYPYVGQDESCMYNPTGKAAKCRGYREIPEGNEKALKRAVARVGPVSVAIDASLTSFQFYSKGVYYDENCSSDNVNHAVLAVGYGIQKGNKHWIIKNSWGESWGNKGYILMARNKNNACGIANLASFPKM

Osteoclast = test: Inhibition of bone resorption in rabbit osteoclast; conditions: Oryctolagus cuniculus
Fibroblast = test: Accumulation of intracellular type I collagen in human dermal fibroblast upto 10 uM; assay type: functional
Procedure, shortened: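 Primary human dermal fibroblasts were grown in 3-D collagen gel, with inhibitors present for the final 3 days at concentrations up to 10 µM. Cells were freed from the gel with collagenase, fixed and permeabilized. Intracellular type I collagen was stained with an anti-type I collagen mAb plus a FITC-labelled secondary antibody and quantified by flow cytometry.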

Cathepsin F = target: T5, Cathepsin F (Homo sapiens, UniProt Q9UBX1); test: Inhibition of cathepsin F; procedure, shortened: as §1
T5 sequence (Q9UBX1 whole entry): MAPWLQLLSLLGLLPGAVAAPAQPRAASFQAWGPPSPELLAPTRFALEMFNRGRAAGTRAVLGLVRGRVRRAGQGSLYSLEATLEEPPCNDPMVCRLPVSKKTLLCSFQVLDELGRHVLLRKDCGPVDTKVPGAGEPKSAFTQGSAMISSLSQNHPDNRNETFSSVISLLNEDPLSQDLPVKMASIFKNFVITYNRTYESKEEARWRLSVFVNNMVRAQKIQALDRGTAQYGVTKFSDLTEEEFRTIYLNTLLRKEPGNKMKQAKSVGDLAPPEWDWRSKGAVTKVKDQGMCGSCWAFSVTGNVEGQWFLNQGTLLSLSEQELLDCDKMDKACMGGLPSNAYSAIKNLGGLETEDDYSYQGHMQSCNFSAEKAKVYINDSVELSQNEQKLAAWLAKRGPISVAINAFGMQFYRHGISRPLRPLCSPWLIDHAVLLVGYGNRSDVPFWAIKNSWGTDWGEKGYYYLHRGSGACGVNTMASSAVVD

Cathepsin L2 = target: T6, Cathepsin L2 (Homo sapiens, UniProt O60911); test: Inhibition of cathepsin V; procedure, shortened: as §1
T6 sequence (O60911 whole entry): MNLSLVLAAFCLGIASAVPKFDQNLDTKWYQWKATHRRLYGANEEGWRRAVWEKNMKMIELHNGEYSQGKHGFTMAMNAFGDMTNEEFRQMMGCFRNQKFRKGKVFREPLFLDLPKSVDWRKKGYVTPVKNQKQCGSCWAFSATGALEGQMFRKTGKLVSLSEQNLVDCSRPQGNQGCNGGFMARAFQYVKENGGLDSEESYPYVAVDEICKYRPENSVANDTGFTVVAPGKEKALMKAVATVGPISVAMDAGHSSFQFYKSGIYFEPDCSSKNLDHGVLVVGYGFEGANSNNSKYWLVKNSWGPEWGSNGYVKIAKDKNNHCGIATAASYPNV

Dipeptidyl peptidase 1 = Dipeptidyl peptidase 1 (Homo sapiens, UniProt P53634); test: Inhibition of cathepsin C; procedure, shortened: as §1
Pro-cathepsin H = target: T7, Pro-cathepsin H (Homo sapiens, UniProt P09668); test: Inhibition of cathepsin H; procedure, shortened: as §1
T7 sequence (P09668 whole entry): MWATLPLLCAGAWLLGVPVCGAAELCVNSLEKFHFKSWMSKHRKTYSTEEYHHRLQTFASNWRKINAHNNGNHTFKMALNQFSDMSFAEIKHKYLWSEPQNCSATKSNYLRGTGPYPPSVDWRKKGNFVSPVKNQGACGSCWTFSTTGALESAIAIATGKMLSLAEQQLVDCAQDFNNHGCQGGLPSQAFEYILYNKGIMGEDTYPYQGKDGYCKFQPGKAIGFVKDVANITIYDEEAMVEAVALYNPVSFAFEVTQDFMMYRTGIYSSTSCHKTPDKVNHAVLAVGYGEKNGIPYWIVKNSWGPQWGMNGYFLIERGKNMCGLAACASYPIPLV

Cathepsin Z = Cathepsin Z (Homo sapiens, UniProt Q9UBR2); test: Inhibition of cathepsin Z
Cathepsin K [8] = target: T8, Cathepsin K (Homo sapiens, UniProt P43235); test: Inhibition of human cathepsin K
T8 sequence (P43235 whole entry): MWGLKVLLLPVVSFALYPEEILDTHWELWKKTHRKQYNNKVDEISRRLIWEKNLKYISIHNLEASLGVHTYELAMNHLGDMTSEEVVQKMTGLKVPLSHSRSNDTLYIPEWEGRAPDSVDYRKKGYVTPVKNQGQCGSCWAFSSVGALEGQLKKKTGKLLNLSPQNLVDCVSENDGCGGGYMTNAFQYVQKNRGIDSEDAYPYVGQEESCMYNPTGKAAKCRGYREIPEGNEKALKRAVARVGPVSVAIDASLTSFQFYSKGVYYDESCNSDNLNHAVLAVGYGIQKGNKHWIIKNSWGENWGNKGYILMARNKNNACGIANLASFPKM

Cathepsin B [9] = target: T1, Cathepsin B; test: Inhibition of cathepsin B in human HepG2 cells; assay type: cell-based
Procedure, shortened: (§2)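 Whole-cell enzyme occupancy assays run as previously described: human HepG2 cells for cathepsin B and L, and Ramos cells for cathepsin S. Read-out is IC50.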

Procathepsin L [10] = target: T2, Procathepsin L; test: Inhibition of cathepsin L in human HepG2 cells; assay type: cell-based
Cathepsin S [11] = target: T3, Cathepsin S; test: Inhibition of cathepsin S in human ramos cells; assay type: cell-based; procedure, shortened: as §2
[12] = Metabolic stability in rhesus monkey hepatocyte at 20 uM after 2 hrs assessed as recovery of parent compound; assay type: ADME, cell-based, Macaca mulatta; conditions: hepatocytes, read-out: Stability
[13] = Metabolic stability in human hepatocyte at 20 uM after 2 hrs assessed as recovery of parent compound; assay type: ADME, cell-based; conditions: hepatocytes, read-out: Stability
[14] = Metabolic stability in dog hepatocyte at 20 uM after 2 hrs assessed as recovery of parent compound; assay type: ADME, cell-based, Canis lupus familiaris; conditions: hepatocytes, read-out: Stability
[15] = Oral bioavailability in rat at 10 mg/kg; assay type: ADME, organism-based; conditions: in vivo
[16] = Clearance in rat at 10 mg/kg, po; assay type: ADME, organism-based; set-up: dose 10 mg/kg, route oral; conditions: in vivo
[17] = Half life in rat at 10 mg/kg, po; assay type: ADME, organism-based; set-up: dose 10 mg/kg, route oral; conditions: in vivo
Rattus norvegicus = test: Volume of distribution at steady state in rat at 10 mg/kg, po; assay type: ADME, organism-based; set-up: dose 10 mg/kg, route oral; conditions: in vivo
[18] = Oral bioavailability in dog at 5 mg/kg; assay type: ADME, organism-based, Canis lupus familiaris; conditions: in vivo
[19] = Clearance in dog at 5 mg/kg, po; assay type: ADME, organism-based, Canis lupus familiaris; set-up: dose 5 mg/kg, route oral; conditions: in vivo
[20] = Half life in dog at 5 mg/kg, po; assay type: ADME, organism-based, Canis lupus familiaris; set-up: dose 5 mg/kg, route oral; conditions: in vivo
Canis familiaris = test: Volume of distribution at steady state in dog at 5 mg/kg, po; assay type: ADME, organism-based, Canis lupus familiaris; set-up: dose 5 mg/kg, route oral; conditions: in vivo
[21] = Oral bioavailability in rhesus monkey at 5 mg/kg; assay type: ADME, organism-based, Macaca mulatta; conditions: in vivo
[22] = Clearance in rhesus monkey at 5 mg/kg, po; assay type: ADME, organism-based, Macaca mulatta; set-up: dose 5 mg/kg, route oral; conditions: in vivo
[23] = Half life in rhesus monkey at 5 mg/kg, po; assay type: ADME, organism-based, Macaca mulatta; set-up: dose 5 mg/kg, route oral; conditions: in vivo
Rhesus monkey = test: Volume of distribution at steady state in rhesus monkey at 5 mg/kg, po; assay type: ADME, organism-based, Macaca mulatta; set-up: dose 5 mg/kg, route oral; conditions: in vivo
[24] = Inhibition of antigen presenting mouse B cells; assay type: functional, cell-based
Splenocyte = test: Inhibition of MHC 2 invariant chain iip10 in mouse splenocytes; assay type: functional, cell-based

T2 sequence (P07711 whole entry): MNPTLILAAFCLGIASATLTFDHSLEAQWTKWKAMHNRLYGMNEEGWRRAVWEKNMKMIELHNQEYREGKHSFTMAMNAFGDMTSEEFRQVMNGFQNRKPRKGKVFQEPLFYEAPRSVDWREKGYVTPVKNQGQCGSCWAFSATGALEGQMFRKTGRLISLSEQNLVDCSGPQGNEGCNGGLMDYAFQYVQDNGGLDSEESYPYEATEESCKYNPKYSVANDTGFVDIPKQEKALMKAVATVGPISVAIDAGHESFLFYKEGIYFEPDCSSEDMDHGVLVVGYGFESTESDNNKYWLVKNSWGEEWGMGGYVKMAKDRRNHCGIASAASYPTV
T3 sequence (P25774 whole entry): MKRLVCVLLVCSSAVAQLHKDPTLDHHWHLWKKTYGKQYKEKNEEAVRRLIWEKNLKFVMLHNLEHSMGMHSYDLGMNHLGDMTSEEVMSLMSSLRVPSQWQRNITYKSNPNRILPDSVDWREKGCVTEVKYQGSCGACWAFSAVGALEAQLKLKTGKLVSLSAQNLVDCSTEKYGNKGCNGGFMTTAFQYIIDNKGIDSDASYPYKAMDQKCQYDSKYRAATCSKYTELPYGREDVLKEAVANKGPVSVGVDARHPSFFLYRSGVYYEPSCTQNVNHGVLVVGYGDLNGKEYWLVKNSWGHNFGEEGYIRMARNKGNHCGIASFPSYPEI
Cathepsin Z, sequence (Q9UBR2 whole entry): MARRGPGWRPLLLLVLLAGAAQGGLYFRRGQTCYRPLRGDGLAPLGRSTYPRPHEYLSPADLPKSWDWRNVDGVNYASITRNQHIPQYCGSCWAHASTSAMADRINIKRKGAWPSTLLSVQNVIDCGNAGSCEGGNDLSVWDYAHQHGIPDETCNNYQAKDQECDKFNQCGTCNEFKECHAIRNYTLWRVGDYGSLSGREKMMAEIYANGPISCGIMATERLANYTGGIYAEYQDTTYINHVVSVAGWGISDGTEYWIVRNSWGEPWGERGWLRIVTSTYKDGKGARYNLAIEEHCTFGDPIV
Dipeptidyl peptidase 1, sequence (P53634 25-134 limits assumed): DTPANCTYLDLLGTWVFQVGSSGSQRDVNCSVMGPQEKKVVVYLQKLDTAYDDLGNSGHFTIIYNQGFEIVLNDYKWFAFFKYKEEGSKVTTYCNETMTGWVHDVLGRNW
Dipeptidyl peptidase 1, sequence (P53634 231-394 limits assumed): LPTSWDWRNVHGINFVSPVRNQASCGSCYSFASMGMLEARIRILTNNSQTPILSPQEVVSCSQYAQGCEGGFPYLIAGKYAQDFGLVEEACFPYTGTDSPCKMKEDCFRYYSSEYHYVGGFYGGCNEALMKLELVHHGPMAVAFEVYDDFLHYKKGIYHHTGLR
Dipeptidyl peptidase 1, sequence (P53634 395-463 limits assumed): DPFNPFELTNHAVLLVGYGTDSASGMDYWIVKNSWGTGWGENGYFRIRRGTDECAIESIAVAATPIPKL

CC(C)C[C@H](N[C@@H](c1ccc(-c2ccc(S(C)(=O)=O)cc2)cc1)C(F)(F)F)C(=O)N[C@@H](C)C#N
IC50 (Cathepsin K [1]): 1.2 nM
IC50 (Cathepsin B [2]): > 10000 nM
IC50 (Procathepsin L [3]): 3390 nM
IC50 (Cathepsin S [4]): 2240 nM

CC(C)C[C@H](N[C@@H](c1ccc(-c2ccc(S(C)(=O)=O)cc2)cc1)C(F)(F)F)C(=O)N[C@@H](C#N)Cc1ccccc1
IC50 (Cathepsin K [1]): 5.1 nM
IC50 (Cathepsin B [2]): > 10000 nM
IC50 (Procathepsin L [3]): 2940 nM
IC50 (Cathepsin S [4]): 2830 nM

CC(C)C[C@H](N[C@@H](c1ccc(-c2ccc(S(C)(=O)=O)cc2)cc1)C(F)(F)F)C(=O)N[C@H](C#N)Cc1ccccc1
IC50 (Cathepsin K [1]): 0.6 nM
IC50 (Cathepsin B [2]): 953 nM
IC50 (Procathepsin L [3]): 67 nM
IC50 (Cathepsin S [4]): 38 nM

CC(C)C[C@H](N[C@@H](c1ccc(-c2ccc(S(C)(=O)=O)cc2)cc1)C(F)(F)F)C(=O)NC(C)(C)C#N
IC50 (Cathepsin K [1]): 4 nM
IC50 (Cathepsin B [2]): > 10000 nM
IC50 (Procathepsin L [3]): > 10000 nM
IC50 (Cathepsin S [4]): 2490 nM

CC(C)C[C@H](N[C@@H](c1ccc(-c2ccc(S(C)(=O)=O)cc2)cc1)C(F)(F)F)C(=O)NCC#N
half-life [5]: 2 h
clearance [6]: 7.5 mL/min/kg
IC50 (Cathepsin K [1]): 0.2 nM
IC50 (Cathepsin K [7]): 0.8 nM
IC50 (Osteoclast): 13 nM

CC(C)C[C@H](N[C@@H](c1ccc(-c2ccc(S(C)(=O)=O)cc2)cc1)C(F)(F)F)C(=O)NC(C#N)c1ccccc1 (mixture of isomers)
IC50 (Cathepsin K [1]): 0.6 nM
IC50 (Cathepsin B [2]): 3450 nM
IC50 (Procathepsin L [3]): 667 nM
IC50 (Cathepsin S [4]): 217 nM

CCCN1CCN(c2ccc(C(=O)NC3(C(=O)NCC#N)CCCCC3)cc2)CC1 [BALICATIB]
Activity (Fibroblast): 3

CC(C)(F)C[C@H](N[C@@H](c1ccc(-c2ccc(S(C)(=O)=O)cc2)cc1)C(F)(F)F)C(=O)NC1(C#N)CC1 [ODANACATIB]
IC50 (Cathepsin K [1]): 0.2 nM
IC50 (Cathepsin B [2]): 1030 nM
IC50 (Procathepsin L [3]): 3000 nM
IC50 (Cathepsin S [4]): 60 nM
IC50 (Cathepsin F): 795 nM
IC50 (Cathepsin L2): 762 nM
IC50 (Dipeptidyl peptidase 1): > 10000 nM
IC50 (Pro-cathepsin H): > 10000 nM
IC50 (Cathepsin Z): > 10000 nM
IC50 (Cathepsin K [8]): 0.2 nM
IC50 (Cathepsin K [7]): 1 nM
IC50 (Osteoclast): 23 nM
IC50 (Cathepsin B [9]): 1050 nM
IC50 (Procathepsin L [10]): 4840 nM
IC50 (Cathepsin S [11]): 45 nM
remaining at 2 h, 20 µM [12]: 98%
remaining at 2 h, 20 µM [13]: > 99%
remaining at 2 h, 20 µM [14]: > 99%
bioavailability [15]: 8%
CL/F [16]: 2 mL/min/kg
half-life [17]: 6 h
Vdss (Rattus norvegicus): 1.1 L/kg
bioavailability [18]: 6%
CL/F [19]: 0.13 mL/min/kg
half-life [20]: 57 h
Vdss (Canis familiaris): 0.6 L/kg
bioavailability [21]: 7%
CL/F [22]: 6.1 mL/min/kg
half-life [23]: 18 h
Vdss (Rhesus monkey): 1.6 L/kg
IC50 [24]: 1500 nM
MIC (Splenocyte): 1 µM (≈ 0.526 µg/mL)

CC(C)C[C@H](NC(=O)c1cc2ccccc2o1)C(=O)N[C@H]1CC[C@@H](C)N(S(=O)(=O)c2ccccn2)CC1=O [RELACATIB]
IC50 (Osteoclast): 15 nM
IC50 (Cathepsin B [9]): 14 nM
IC50 (Cathepsin S [11]): 8 nM
